{"source": "paper PMC10870110", "about": "(RSC Advances, 2024)", "key": {"[1]": {"system": "A375 human melanoma cell line", "assay": "Cytotoxicity by SRB assay on A375 cells", "type": "cell-based", "settings": "read-out: IC50 on A375 cells, 72 h treatment, mean ± SD (n = 3)", "in_short": "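A375 cells kept in DMEM with 10% FBS and 100 U mL−1 penicillin/streptomycin at 37 °C, 5% CO2. Seeded, grown 24 h, then exposed 72 h to test compound at 0.01–100 μM. Fixed in 10% TCA (1 h, 4 °C), stained with 0.4% w/v SRB (10 min, dark), washed with 1% acetic acid, dye dissolved in 10 mM Tris pH 10.5, A540 read.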"}, "A375 cells [2]": {"system": "A375 cells", "assay": "Annexin V-FITC/PI apoptosis assay", "type": "cell-based, human", "settings": "A375, IC50 concentration, 48 h"}, "A375 cells [3]": {"system": "A375 cells", "assay": "Scratch wound healing assay", "type": "cell-based, human", "settings": "4j at 0.5 μM", "in_short": "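Confluent A375 monolayers (1 × 10^5 cells/well seeding) scored with a pipette tip to give one straight cell-free line, PBS-rinsed, then exposed to test compound. Gap imaged at ×100 at 0, 24, 48 and 72 h; horizontal wound width measured. Closure % = 100 − (Wt/W0 × 100). Triplicates, mean ± SD; ANOVA with Tukey post-hoc, P < 0.05.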"}, "A375 cells [4]": {"system": "A375 cells", "assay": "Cell cycle analysis by DNA flow cytometry", "type": "cell-based, human", "settings": "A375, 48 h treatment"}, "[5]": {"system": "normal human skin fibroblast cells (HSF)", "assay": "Cytotoxicity by SRB assay on normal HSF cells", "type": "cell-based", "settings": "for IC50: Homo sapiens, Skin fibroblast, read-out: HSF IC50; for Selectivity index (SI): IC50 of normal cells (HSF)/IC50 of tumor cells (A375)", "in_short": "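Normal human skin fibroblasts (HSF) grown in DMEM/10% FBS/penicillin-streptomycin, 37 °C, 5% CO2. Plated 24 h, then 72 h with test compound at 0.01–100 μM. TCA fixation, SRB staining, 10 mM Tris pH 10.5 solubilisation, absorbance at 540 nm. IC50 by Emax curve fit, mean ± SD. Selectivity index = IC50 in HSF / IC50 in A375.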"}, "VEGFR-2": {"target": "VEGFR-2 (Homo sapiens, UniProt P35968)", "sequence (P35968 20-1356)": "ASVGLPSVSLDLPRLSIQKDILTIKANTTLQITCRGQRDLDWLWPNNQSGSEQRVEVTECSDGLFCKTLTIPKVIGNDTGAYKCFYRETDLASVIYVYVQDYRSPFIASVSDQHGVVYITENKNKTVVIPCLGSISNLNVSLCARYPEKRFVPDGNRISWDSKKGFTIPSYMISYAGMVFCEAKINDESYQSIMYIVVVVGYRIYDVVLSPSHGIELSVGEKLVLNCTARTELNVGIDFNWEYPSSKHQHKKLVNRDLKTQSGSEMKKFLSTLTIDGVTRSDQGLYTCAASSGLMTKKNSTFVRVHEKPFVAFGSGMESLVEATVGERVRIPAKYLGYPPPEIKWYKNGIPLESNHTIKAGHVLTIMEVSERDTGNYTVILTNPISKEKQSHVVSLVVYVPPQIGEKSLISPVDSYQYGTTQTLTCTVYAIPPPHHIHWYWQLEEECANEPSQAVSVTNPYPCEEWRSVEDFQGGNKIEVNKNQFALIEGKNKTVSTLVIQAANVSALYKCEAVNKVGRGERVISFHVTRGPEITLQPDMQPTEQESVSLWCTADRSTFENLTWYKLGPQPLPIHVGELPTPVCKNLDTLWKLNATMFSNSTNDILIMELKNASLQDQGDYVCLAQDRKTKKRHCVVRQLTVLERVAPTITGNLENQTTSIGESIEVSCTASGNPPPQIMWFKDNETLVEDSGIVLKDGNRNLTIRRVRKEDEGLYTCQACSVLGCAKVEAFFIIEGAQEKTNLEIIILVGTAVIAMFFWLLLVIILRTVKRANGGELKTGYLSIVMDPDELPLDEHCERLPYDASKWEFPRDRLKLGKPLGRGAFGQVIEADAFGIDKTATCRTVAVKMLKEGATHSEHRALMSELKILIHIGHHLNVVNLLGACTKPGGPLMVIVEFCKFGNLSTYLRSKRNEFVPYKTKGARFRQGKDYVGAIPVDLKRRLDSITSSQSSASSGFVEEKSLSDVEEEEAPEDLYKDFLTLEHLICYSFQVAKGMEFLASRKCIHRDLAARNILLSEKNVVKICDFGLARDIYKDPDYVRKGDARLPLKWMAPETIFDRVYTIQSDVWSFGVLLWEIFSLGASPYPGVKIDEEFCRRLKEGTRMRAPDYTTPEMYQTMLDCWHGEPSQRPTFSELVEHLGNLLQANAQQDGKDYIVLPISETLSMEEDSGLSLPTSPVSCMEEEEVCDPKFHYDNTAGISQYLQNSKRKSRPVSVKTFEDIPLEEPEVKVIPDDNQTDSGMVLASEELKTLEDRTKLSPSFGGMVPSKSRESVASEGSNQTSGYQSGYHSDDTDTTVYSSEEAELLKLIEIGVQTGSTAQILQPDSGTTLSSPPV", "assay": "VEGFR-2 inhibition assay", "type": "cell-based"}, "BRAF^V600E": {"target": "BRAF^V600E (Homo sapiens, UniProt P15056, V600E)", "sequence (P15056 whole entry V600E)": "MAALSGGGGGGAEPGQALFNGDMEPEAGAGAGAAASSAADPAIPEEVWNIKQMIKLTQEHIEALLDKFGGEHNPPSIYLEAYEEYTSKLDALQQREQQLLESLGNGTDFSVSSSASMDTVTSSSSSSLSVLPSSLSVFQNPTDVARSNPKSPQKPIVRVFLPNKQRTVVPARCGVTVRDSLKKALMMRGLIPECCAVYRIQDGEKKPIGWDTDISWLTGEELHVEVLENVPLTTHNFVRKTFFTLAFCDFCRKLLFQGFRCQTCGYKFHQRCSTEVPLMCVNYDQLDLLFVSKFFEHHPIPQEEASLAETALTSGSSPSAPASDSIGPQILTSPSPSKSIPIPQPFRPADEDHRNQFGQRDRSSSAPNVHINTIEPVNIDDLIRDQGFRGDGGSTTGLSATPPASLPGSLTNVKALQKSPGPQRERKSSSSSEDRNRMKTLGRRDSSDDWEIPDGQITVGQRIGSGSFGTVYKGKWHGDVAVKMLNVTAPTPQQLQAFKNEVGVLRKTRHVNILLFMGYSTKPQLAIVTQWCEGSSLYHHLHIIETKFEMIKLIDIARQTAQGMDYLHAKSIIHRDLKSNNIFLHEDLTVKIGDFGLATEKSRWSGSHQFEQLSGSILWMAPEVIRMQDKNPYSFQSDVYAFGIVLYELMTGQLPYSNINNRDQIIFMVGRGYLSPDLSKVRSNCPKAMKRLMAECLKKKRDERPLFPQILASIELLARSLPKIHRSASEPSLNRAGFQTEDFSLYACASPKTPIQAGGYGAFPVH", "assay": "BRAF^V600E inhibition assay", "type": "cell-based"}}}
{"smiles": "O=C1C(n2nc(-c3c(O)c4ccccc4oc3=O)cc2-c2ccc(F)cc2)c2ccccc2N1Cc1ccccc1", "note": "(stereo not shown) [Compound 4c, 1-Benzyl-3-(5-(4-fluorophenyl)-3-(4-hydroxy-2-oxo-2H-chromen-3-yl)-1H-pyrazol-1-yl) indolin-2-one]", "values": [{"measurement": "IC50", "setting": "[1]", "result": "4.6 ± 0.32", "unit": "µM"}]}
{"smiles": "O=C1C(n2nc(-c3c(O)c4ccccc4oc3=O)cc2-c2ccc(Cl)cc2)c2ccccc2N1Cc1ccccc1", "note": "(stereo not shown) [Compound 5c, 1-Benzyl-3-(5-(4-chlorophenyl)-3-(4-hydroxy-2-oxo-2H-chromen-3-yl)-1H-pyrazol-1-yl)indolin-2-one]", "values": [{"measurement": "IC50", "setting": "[1]", "result": "3.8 ± 0.22", "unit": "µM"}]}
{"smiles": "CNC(=O)c1cc(Oc2ccc(NC(=O)Nc3ccc(Cl)c(C(F)(F)F)c3)cc2)ccn1", "note": "[Sorafenib, reference compound]", "values": [{"measurement": "apoptotic cell death", "setting": "A375 cells [2]", "result": 9.6, "unit": "%"}, {"measurement": "scratch closure", "setting": "A375 cells [3]; A375, 24 h", "result": 9.15, "unit": "%"}, {"measurement": "scratch closure", "setting": "A375 cells [3]; A375, 48 h", "result": 12.07, "unit": "%"}, {"measurement": "scratch closure", "setting": "A375 cells [3]; A375, 72 h", "result": 24.17, "unit": "%"}, {"measurement": "cell percentage in the G2/M phase", "setting": "A375 cells [4]", "result": 23.02, "unit": "%"}, {"measurement": "cell population of the G0/G1-phase", "setting": "A375 cells [4]", "result": 60.43, "unit": "%"}, {"measurement": "cell population of the pre-G phase", "setting": "A375 cells [4]", "result": 22.88, "unit": "%"}]}
{"smiles": "O=C1C(n2nc(-c3c(O)c4ccccc4oc3=O)cc2-c2ccc(Cl)cc2)c2cc(Br)ccc2N1Cc1ccccc1", "note": "(stereo not shown) [Compound 5i, 1-Benzyl-5-bromo-3-(5-(4-chlorophenyl)-3-(4-hydroxy-2-oxo-2H-chromen-3-yl)-1H-pyrazol-1-yl)indolin-2-one]", "values": [{"measurement": "IC50", "setting": "[5]", "result": "3.63 ± 0.76", "unit": "µM"}, {"measurement": "Selectivity index (SI)", "setting": "[5]", "result": 3.5}]}
{"smiles": "O=C1C(n2nc(-c3c(O)c4ccccc4oc3=O)cc2-c2ccc(Cl)cc2)c2cc(Cl)ccc2N1Cc1ccccc1", "note": "(stereo not shown) [Compound 5f, 1-Benzyl-5-chloro-3-(5-(4-chlorophenyl)-3-(4-hydroxy-2-oxo-2H-chromen-3-yl)-1H-pyrazol-1-yl)indolin-2-one]", "values": [{"measurement": "IC50", "setting": "[5]", "result": "3.59 ± 0.32", "unit": "µM"}, {"measurement": "Selectivity index (SI)", "setting": "[5]", "result": 3.3}]}
{"smiles": "O=C1C(n2nc(-c3c(O)c4ccccc4oc3=O)cc2-c2ccc(F)cc2)c2cc(Br)ccc2N1Cc1ccccc1", "note": "(stereo not shown) [Compound 4i, 1-Benzyl-5-bromo-3-(5-(4-fluorophenyl)-3-(4-hydroxy-2-oxo-2H-chromen-3-yl)-1H-pyrazol-1-yl)indolin-2-one]", "values": [{"measurement": "IC50", "setting": "[5]", "result": "3.26 ± 0.29", "unit": "µM"}, {"measurement": "Selectivity index (SI)", "setting": "[5]", "result": 2.5}]}
{"smiles": "O=C1Nc2ccc(OC(F)(F)F)cc2C1n1nc(-c2c(O)c3ccccc3oc2=O)cc1-c1ccc(F)cc1", "note": "(stereo not shown) [Compound 4j, 3-(5-(4-Fluorophenyl)-3-(4-hydroxy-2-oxo-2H-chromen-3-yl)-1H-pyrazol-1-yl)-5 (trifluoromethoxy) indolin-2-one]", "values": [{"measurement": "early apoptosis (Q2-4)", "setting": "A375 cells [2]", "result": 6.07, "unit": "%"}, {"measurement": "late apoptosis (Q2-2)", "setting": "A375 cells [2]", "result": 2.3, "unit": "%"}, {"measurement": "necrotic cell death (Q2-1)", "setting": "A375 cells [2]", "result": 2.52, "unit": "%"}, {"measurement": "total cell death", "setting": "A375 cells [2]; apoptosis plus necrosis", "result": "~10.22", "unit": "%"}, {"measurement": "IC50", "setting": "[5]", "result": "9.58 ± 0.73", "unit": "µM"}, {"measurement": "Selectivity index (SI)", "setting": "[5]", "result": 9.9}, {"measurement": "scratch closure", "setting": "A375 cells [3]; A375, 24 h", "result": 14.28, "unit": "%"}, {"measurement": "scratch closure", "setting": "A375 cells [3]; A375, 48 h", "result": 17.57, "unit": "%"}, {"measurement": "scratch closure", "setting": "A375 cells [3]; A375, 72 h", "result": 35.16, "unit": "%"}, {"measurement": "IC50", "setting": "VEGFR-2", "result": "0.64 ± 0.08", "unit": "µM"}, {"measurement": "cell percentage in the G2/M phase", "setting": "A375 cells [4]", "result": 16.00, "unit": "%"}, {"measurement": "cell percentage of the S phase", "setting": "A375 cells [4]", "result": 9.86, "unit": "%"}, {"measurement": "cell population of the G0/G1-phase", "setting": "A375 cells [4]", "result": 74.14, "unit": "%"}, {"measurement": "cell population of the pre-G phase", "setting": "A375 cells [4]", "result": 1.88, "unit": "%"}, {"measurement": "fold more active than the reference sorafenib (BRAF^V600E inhibition)", "setting": "BRAF^V600E", "result": 2, "unit": "fold"}, {"measurement": "IC50", "setting": "BRAF^V600E; BRAF^V600E IC50, A375 cells, 24 h exposure, ELISA", "result": 1.03, "unit": "µM"}]}
{"smiles": "O=C1C(n2nc(-c3c(O)c4ccccc4oc3=O)cc2-c2ccc(F)cc2)c2cc(Cl)ccc2N1Cc1ccccc1", "note": "(stereo not shown) [Compound 4f, 1-Benzyl-5-chloro-3-(5-(4-fluorophenyl)-3-(4-hydroxy-2-oxo-2H-chromen-3-yl)-1H-pyrazol-1-yl) indolin-2-one]", "values": [{"measurement": "IC50", "setting": "[5]", "result": "4.18 ± 0.25", "unit": "µM"}, {"measurement": "Selectivity index (SI)", "setting": "[5]", "result": 3.6}, {"measurement": "IC50", "setting": "[1]", "result": "1.11 ± 0.02", "unit": "µM"}]}
